Experimental data from ChEMBL document CHEMBL1153523, “Design, synthesis, and biological activity of a family of novel ceramide analogues in chemoresistant breast cancer cells” (J Med Chem, 2009).
Active and inactive are the calls of the source. The calls are words filed in the database; no cut-off is given here.

Legend:
[1] = tested on: MCF7; assay: Inhibition of clonogenic survival of human MCF7 cells after 10 days by microscopy; assay type: functional, cell-based; settings: MCF7, 240 h
Outline: (§1)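 Clonogenic survival: cells were treated at 0.1 to 20 µM for 10 days. Colonies were then fixed and stained, and counts were expressed as percent of vehicle control.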

[2] = tested on: MDA-MB-231; assay: Inhibition of clonogenic survival of endocrine-resistant human MDA-MB-231 cells at 0.1 to 20 uM after 10 days by microscopy; assay type: functional, cell-based; outline: as §1
[3] = tested on: MCF7; assay: Inhibition of clonogenic survival of tumor necrosis factor-resistant human MCF7 cells at 0.1 to 20 uM after 10 days by microscopy; assay type: functional, cell-based; outline: as §1
[4] = tested on: MCF7; assay: Inhibition of clonogenic survival of tumor necrosis factor-resistant human MCF7 cells after 10 days by microscopy; assay type: functional, cell-based; settings: MCF7, 240 h; outline: as §1
[5] = tested on: MCF7; assay: Inhibition of clonogenic survival of human MCF7 cells at 0.1 to 20 uM after 10 days by microscopy; assay type: functional, cell-based; outline: as §1
[6] = tested on: MDA-MB-231; assay: Inhibition of clonogenic survival of endocrine-resistant human MDA-MB-231 cells after 10 days by microscopy; assay type: functional, cell-based; settings: MDA-MB-231, 240 h; outline: as §1
[7] = tested on: MDA-MB-231; assay: Decrease in endogenous sphingosine-1-phosphate level in endocrine-resistant human MDA-MB-231 cells at 10 uM after by ESI/MS/MS analysis; assay type: functional, cell-based
Outline: (§2)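 MCF-7, MDA-MB-231 or MCF-7TN-R cells were treated at 10 µM for 24 h, and cellular sphingolipid species were then quantified. Values are mean ± SE of two independent experiments.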

[8] = tested on: MCF7; assay: Increase in endogenous dihydrosphingosine level in tumor necrosis factor-resistant human MCF7 cells at 10 uM after 24 hrs by ESI/MS/MS analysis relative to DMSO control; assay type: functional; outline: as §2
[9] = tested on: MCF7; assay: Decrease in endogenous sphingosine-1-phosphate level in human MCF7 cells at 10 uM after by ESI/MS/MS analysis; assay type: functional, cell-based; outline: as §2
[10] = tested on: MCF7; assay: Decrease in endogenous sphingosine-1-phosphate level in tumor necrosis factor-resistant human MCF7 cells at 10 uM after by ESI/MS/MS analysis; assay type: functional, cell-based; outline: as §2
[11] = tested on: MCF7; assay: Induction of apoptosis in human MCF7 cells assessed as appearance of nucleosomes in cytoplasm at 9.4 uM after 24 hrs by ELISA relative to DMSO control; assay type: functional
Outline: (§3)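 Apoptosis in MCF-7 cells was measured by a cell death detection ELISA after 24 h exposure at 8.3 or 9.4 µM. Values are mean ± SE of three independent experiments.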

[12] = Antiproliferative activity against human MCF10A cells at 100 uM after 24 hrs by MTT assay; assay type: cell-based; settings: mcf-10a
Outline: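 Normal MCF10A breast epithelial cells were exposed to drug at 0.1–100 µM for 24 h, and proliferation was measured. Values are mean ± SE of four independent experiments.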

[13] = tested on: MCF7; assay: Induction of apoptosis in human MCF7 cells assessed as appearance of nucleosomes in cytoplasm at 8.3 uM after 24 hrs by ELISA relative to DMSO control; assay type: functional; outline: as §3
[14] = tested on: MCF7; assay: Increase in endogenous sphingosine-1-phosphate level in human MCF7 cells at 10 uM after by ESI/MS/MS analysis; assay type: functional, cell-based; outline: as §2
[15] = tested on: MCF7; assay: Increase in endogenous sphingosine-1-phosphate level in tumor necrosis factor-resistant human MCF7 cells at 10 uM after by ESI/MS/MS analysis; assay type: functional, cell-based; outline: as §2
[16] = tested on: MCF7; assay: Selectivity for tumor necrosis factor-resistant human MCF7 cells over human MCF10A cells
[17] = tested on: MDA-MB-231; assay: Increase in endogenous sphingosine-1-phosphate level in endocrine-resistant human MDA-MB-231 cells at 10 uM after by ESI/MS/MS analysis; assay type: functional, cell-based; outline: as §2

| SMILES | IC50 [1] [µM] | Activity [2] | Activity [3] | IC50 [4] [µM] | Activity [5] | IC50 [6] [µM] | Activity [7] | fold change (FC) [8] | Activity [9] | Activity [10] | fold change (FC) [11] | Activity [12] | fold change (FC) [13] | Activity [14] | Activity [15] | Ratio [16] | Activity [17] |
| --- | --- | --- | --- | --- | --- | --- | --- | --- | --- | --- | --- | --- | --- | --- | --- | --- | --- |
| CCCCCCCCCCCCCCNC(=O)[C@H](CO)NCc1ccccc1 | 5 | Active | Active | 15.2 | Active | 10.5 |  |  |  |  |  |  |  |  |  |  |  |
| CCCCCCCCCCCCCCNC(=O)[C@H](CO)NC(=O)C1CCCCC1 | 7.2 | Active | Active | 23.5 | Active | 11.5 |  |  |  |  |  |  |  |  |  |  |  |
| CCCCCCCCCCCCCCNC(=O)[C@H](CO)/N=C/c1ccccc1 | 4.7 | Active | Active | 7.7 | Active | 2.4 | Active | 50 | Active | Active | 5.4 | Non-toxic |  |  |  |  |  |
| CCCCCCCCCCCCCCNC(=O)[C@H](CO)NC(C)=O | 44.7 | Active | Active | 52.7 | Active | 75.1 |  |  |  |  |  |  |  |  |  |  |  |
| CCCCCCCCCCCCCCC[C@H](O)[C@@H](CO)NC(=O)CCCCCCC (single isomer, unassigned) | 31.7 |  |  | 49.6 |  | 41.4 |  |  |  |  |  |  |  |  |  |  |  |
| CCCCCCCCCCCCCCNC(=O)[C@H](CO)NC(=O)C(C)(C)C | 6.7 | Active | Active | 11.1 | Active | 6.1 |  |  |  |  |  |  |  |  |  |  |  |
| CCCCCCCCCCCCC/C=C/[C@@H](O)[C@H](CO)NC(=O)CCCCCCC | 4.2 |  |  | 8.6 |  | 3 |  |  |  |  |  | Non-toxic | 5 | Active | Active | >50 | Active |
| CCCCCCCCCCCCCCNC(=O)[C@H](CO)NC(=O)c1cc(OC)cc(OC)c1 | 11.2 | Active | Active | 15 | Active | 6.6 |  |  |  |  |  |  |  |  |  |  |  |
